These results are taken from ChEMBL document CHEMBL3739406, “Trisubstituted Thieno[3,2-b]pyrrole 5-Carboxamides as Potent Inhibitors of Alphaviruses” (J Med Chem, 2015).

In series [1] the test system is Chikungunya virus. Put plainly: Antiviral activity against wild type Chikungunya virus IMT infected in HEK293T cells assessed as inhibition of nsP3 protein expression at 5 uM measured at 24 hrs postinfection by Western blot method. Particulars: HEK-293T. The class given is functional, cell-based.
Series [2] relates to Chikungunya virus. In words: Antiviral activity against wild type Chikungunya virus IMT infected in HEK293T cells assessed as inhibition of nsP1 protein expression at 5 uM measured at 24 hrs postinfection by Western blot method. The class given is functional, cell-based. As to conditions: HEK-293T. A general note: In western blotting, separated proteins are transferred to a membrane and probed.

Series [3] deals with Chikungunya virus. Put plainly: Antiviral activity against wild type Chikungunya virus IMT infected in HEK293T cells assessed as inhibition of infectivity at 5 uM measured at 24 hrs postinfection by FITC/DAPI staining based array scan VTI HCS reader analysis. Type of series: functional. Particulars: HEK-293T.
The nature of series [4]: Cytotoxicity against HEK293T cells assessed as cell viability at antiviral EC50 after 24 hrs by cell titer-glo luminescent cell viability assay. The class given is cell-based, HEK-293T. As to conditions: human, read-out: Activity. The method in brief:
(§1)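 HEK 293T cells, 3 × 10⁴/well, seeded overnight, then exposed 24 h to compound (0.01–100 μM, triplicate) in DMEM pH 6.8 with 10% FBS. Viability read by CellTiter-Glo luminescence. Normalized to untreated (100%) and medium blank (0%); CC50 by five-parameter curve fit.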
On the technique in general: Cellular ATP, detected with luciferase, serves as a proxy for viable cell number.

The test system of series [5] is Chikungunya virus. Put plainly: Antiviral activity against wild type Chikungunya virus IMT infected in HEK293T cells assessed as inhibition of E2 protein expression at 5 uM measured at 24 hrs postinfection by Western blot method. Type of series: functional, cell-based. Particulars: HEK-293T.
The test system of series [6] is Chikungunya virus. In words: Antiviral activity against wild type Chikungunya virus IMT infected in HEK293T cells assessed as inhibition of viral capsid protein at 5 uM measured at 24 hrs postinfection by Western blot method. Type of series: functional, cell-based. As to conditions: HEK-293T.
Series [7] relates to Onyong-nyong virus. In words: Antiviral activity against O'nyong-nyong virus infected in HEK293T cells assessed as inhibition of infectivity measured at 24 hrs postinfection by FITC/DAPI staining based array scan VTI HCS reader analysis. As to conditions: HEK-293T. The class given is functional, cell-based.
Series [8] concerns Chikungunya virus. Put plainly: Antiviral activity against wild type Chikungunya virus IMT infected in HEK293T cells assessed as inhibition of infectivity measured at 24 hrs postinfection by FITC/DAPI staining based array scan VTI HCS reader analysis. Type of series: functional, cell-based. Particulars: HEK-293T.
Series [9] has as its system Sindbis virus. In words: Antiviral activity against wild type Sindbis virus infected in HEK293T cells assessed as inhibition of infectivity measured at 24 hrs postinfection by FITC/DAPI staining based array scan VTI HCS reader analysis. The class given is functional, organism-based. Particulars: HEK-293T.
For series [10], the system named is Chikungunya virus. Put plainly: Antiviral activity against Chikungunya virus infected in HEK293T cells assessed as reduction of infectivity measured at 24 hrs postinfection by gaussia luciferase reporter gene assay. Type of series: functional, cell-based. As to conditions: HEK-293T. In general terms: Reporter assays use an easily measured gene product as a stand-in for the process of interest.

A short description of series [11]: Selectivity index, ratio of CC50 for HEK293T cells to EC50 for Chikungunya virus infected in HEK293T cells. The class given is toxicity, cell-based, HEK-293T. As to conditions: human, read-out: Ratio CC50/EC50.
A short description of series [12]: Cytotoxicity against HEK293T cells assessed as reduction in cell viability after 24 hrs by cell titer-glo luminescent cell viability assay. The class given is cell-based, HEK-293T. As to conditions: human. The method in brief: as §1
Series [13] relates to HEK293. Put plainly: Toxicity in HEK293T cells infected with Chikungunya virus IMT assessed as reduction in beta-actin protein expression at 0.1 to 5 uM measured at 24 hrs postinfection by Western blot method. As to conditions: human, hek293, 24 h. The class given is cell-based.
Series [14] deals with Chikungunya virus. Put plainly: Antiviral activity against wild type Chikungunya virus IMT infected in HEK293T cells assessed as reduction of viral nsP1 gene expression measured at 24 hrs postinfection by qRT-PCR method. Type of series: functional, cell-based. Particulars: HEK-293T.
The test system of series [15] is Chikungunya virus. Put plainly: Antiviral activity against wild type Chikungunya virus IMT infected in HEK293T cells assessed as inhibition of E2 protein expression measured at 24 hrs postinfection by Western blot method. Type of series: functional, cell-based. Particulars: HEK-293T.
In series [16] the test system is Chikungunya virus. Put plainly: Antiviral activity against wild type Chikungunya virus IMT infected in HEK293T cells assessed as reduction of viral E1 gene expression measured at 24 hrs postinfection by qRT-PCR method. The class given is functional, cell-based. Particulars: HEK-293T.
Series [17] has as its system Chikungunya virus. Put plainly: Antiviral activity against wild type Chikungunya virus IMT infected in HEK293T cells assessed as inhibition of capsid protein expression measured at 24 hrs postinfection by Western blot method. The class given is functional, cell-based. As to conditions: HEK-293T.
For series [18], the system named is Chikungunya virus. Put plainly: Antiviral activity against wild type Chikungunya virus IMT infected in HEK293T cells assessed as inhibition of nsP3 protein expression measured at 24 hrs postinfection by Western blot method. Type of series: functional, cell-based. Particulars: HEK-293T.
In series [19] the test system is Chikungunya virus. In words: Antiviral activity against wild type Chikungunya virus IMT infected in HEK293T cells assessed as reduction of viral E1 gene expression at 2.5 uM measured at 24 hrs postinfection by qRT-PCR method relative to control. The class given is functional, HEK-293T.
Series [20] relates to Chikungunya virus. Put plainly: Antiviral activity against wild type Chikungunya virus IMT infected in HEK293T cells assessed as reduction of viral nsP1 gene expression at 2.5 uM measured at 24 hrs postinfection by qRT-PCR method relative to control. The class given is functional, HEK-293T.
Series [21] deals with Chikungunya virus. Put plainly: Antiviral activity against wild type Chikungunya virus IMT infected in HEK293T cells assessed as inhibition of nsP1 protein expression measured at 24 hrs postinfection by Western blot method. Type of series: functional, cell-based. Particulars: HEK-293T.

The inhibition is the change of the read-out against control, counted positive when it falls. By EC50 is commonly meant the concentration giving half of the maximal effect. What is called CC50 is the concentration at which the toxic effect on the cells reaches its halfway point.

Calls of active or inactive are those of the source. The rule behind the calls is not given here.

Take `NC(=O)c1ncn([C@@H]2O[C@H](CO)[C@@H](O)[C@H]2O)n1` [RIBAVIRIN]: the inhibition result in series [1], in [2], in series [5] and in [6] was “inactive” each time. Moreover, the inhibition at 5 µM in series [3] worked out at 10%. Also, in series [4], the viability at 24 h is over 80%. The EC50 was 18.4 µM in series [7], 20 µM in [8], 5.12 µM in series [9] and 13.1 µM in [10]. The inhibition result in series [8] was “Dose-dependent effect”.
Consider `CCCNC(=O)C1CCN(C(=O)c2cc3sc(C)cc3n2Cc2ccc(OC)cc2)CC1`, for which the selectivity ratio in [11] was found to be 10. For the same compound, in series [4], the viability at 24 h was over 80%. Also, in series [8], the EC50 was 3.27 µM and the inhibition entry is “Dose-dependent effect”. Further, the CC50 at 24 h in series [12] amounted to 36.3 µM. Besides, the EC50 in [10] is 3.6 µM.
For `CCCNC(=O)C1CCN(C(=O)c2cc3sc(Br)cc3n2Cc2ccc(OC)cc2)CC1`, the selectivity ratio in [11] is over 32. In series [3], the inhibition at 5 µM amounted to 60%. Besides, in series [4], the viability at 24 h is over 80%. The EC50 is 2.58 µM in [7], 1.96 µM in series [8], 1.14 µM in series [9] and 3.1 µM in [10]. Further, the Activity entry is “Non-toxic” in series [13], “Dose-dependent effect” in series [14] and “Dose-dependent effect” in series [16]. Further, the inhibition entry in [8], in series [15], in series [17], in series [18] and in series [21] was “Dose-dependent effect” each time. Further, the 50% cytotoxic concentration (CC50) at 24 h in series [12] is over 100 µM. For the same compound, the “fold change (FC)” value in series [19] and in series [20] was 100 in each case.
Regarding `COc1ccc(Cn2c(C(=O)N3CCN(Cc4ccccc4)CC3)cc3sc(CNC(C)c4ccccc4)cc32)cc1` (stereo not drawn), the selectivity ratio in [11] was over 11. In addition, the viability at 24 h in series [4] is over 80%. In [8], the concentration for a half-maximal effect (EC50) worked out at 25.5 µM and the inhibition result is “Dose-dependent effect”. In series [12], the cytotoxic concentration (CC50) at 24 h was over 100 µM. For the same compound, the EC50 in series [10] amounted to 9.44 µM.
For the compound `CCCNC(=O)C1CCN(C(=O)c2cc3sc(CO)cc3n2Cc2ccc(OC)cc2)CC1`, the selectivity ratio in series [11] was 3.6. Also, in series [3], the inhibition at 5 µM is 60%. Also, the viability at 24 h in series [4] was over 80%. Further, the Activity result in series [13] is “Non-toxic”; in series [14] it was “Dose-dependent effect”; in series [16], “Dose-dependent effect”. Also, the concentration giving a half-maximal response (EC50) in series [8] was found to be 2.39 µM; in [10], 4.33 µM. The inhibition result in series [8], in [15], in series [17], in series [18] and in [21] was “Dose-dependent effect” throughout. Also, the half-maximal cytotoxic concentration (CC50) at 24 h in [12] came to 15.5 µM.
`CCCNC(=O)C1CCN(C(=O)c2cc3sc(C#N)cc3n2Cc2ccc(OC)cc2)CC1`: the selectivity ratio in [11] was over 20. Also, the viability at 24 h in series [4] was over 80%. For the same compound, in series [8], the half-maximal effective concentration (EC50) turned out to be 8.23 µM and the inhibition result is “Dose-dependent effect”. The CC50 at 24 h in [12] was over 100 µM. Moreover, in [10], the EC50 was 4.9 µM.
For the compound `CCCNC(=O)C1CCN(C(=O)c2c(Br)c3sccc3n2Cc2ccc(OC)cc2)CC1`, the selectivity ratio in [11] was found to be 4.1. The viability at 24 h in series [4] was over 80%. The EC50 in series [8] worked out at 14 µM; in series [10], 7.75 µM. Also, the inhibition entry in series [8] was “Dose-dependent effect”. Also, the cytotoxic concentration (CC50) at 24 h in series [12] was determined as 31.6 µM.
Take `CCCNC(=O)C1CCN(C(=O)c2cc3sc(-c4ccccc4)cc3n2Cc2ccc(OC)cc2)CC1`: the selectivity ratio in series [11] is over 26. In addition, the viability at 24 h in series [4] was over 80%. For the same compound, in series [8], the half-maximal effective concentration (EC50) was 3.08 µM and the inhibition entry is “Dose-dependent effect”. Further, the CC50 at 24 h in series [12] is over 100 µM. Moreover, the EC50 in series [10] was 3.85 µM.
